Assay results collected from several papers.
Medium: plasma

Compound | species | route | dose | notes | half-life [h]
c1cnc2ccc(Nc3nc(NC4CC4)c4nc[nH]c4n3)cc2c1 | human | oral | 200 mg/m² | patients | 2.1
CC(C)[C@](O)(c1ccc2cc(OC(F)F)c(OC(F)F)cc2c1)c1c[nH]nn1 | female human | oral | 750 mg | single dose | 6.8
CC(C)(O)c1ccccc1-c1ccc2[nH]c(/C=C/c3ccc(C(F)(F)F)cc3)nc2c1 | male human | oral | 225 mg | single dose, fasted, healthy volunteers | 85.9
C[C@@H](Nc1cc(F)cc(F)c1)c1cc(C(=O)N(C)C)cc2c(=O)cc(N3CCOCC3)oc12 | human | oral | 120 mg | single dose, patients | 3.33
CO[C@@H]1[C@H](OC(=O)N2CC(CCN3CCOCC3)C2)CC[C@]2(CO2)[C@H]1[C@@]1(C)O[C@@H]1CC=C(C)C | human | subcutaneous | 1.2 mg | single dose, healthy volunteers | 0.72
Cn1cc(-c2ccc(S(=O)(=O)[C@@H]3C[C@@H](C(=O)NC4(C#N)CC4)N(C(=O)C4(C(F)(F)F)CC4)C3)c(C(F)(F)F)c2)cn1 | human | oral | 300 mg | single dose, fasted, healthy volunteers | 16
CC(C)n1cc(C#N)c2cc(-n3cc(C(=O)O)cn3)ccc21 | human | oral | 200 mg | single dose, fasted, healthy volunteers | 13.3
NS(=O)(=O)NCCNc1nonc1C(=NO)Nc1ccc(F)c(Br)c1 | human | oral | 100 mg | multiple doses, twice daily, steady state, patients | 3.3
CC(C)(Sc1ccncc1-c1ccc(C#N)c2ccccc12)C(=O)O | male human | oral | 20 mg | single dose, fed, healthy volunteers | 13.8
COc1cc(C(=O)NC2CCN(C)CC2)c(F)cc1Nc1ncc(C(F)(F)F)c(Oc2cccc3c2C(=O)N(C)C3)n1 | human | oral | 50 mg | multiple doses, once daily, patients | 21.5
C#C[C@]1(COP(=O)(O)OP(=O)(O)OP(=O)(O)O)O[C@@H](n2cnc3c(N)nc(F)nc32)C[C@@H]1O | human | oral | 30 mg | single dose | 118
CO[C@H]1CC[C@H](N2C(=O)CNc3ncc(-c4ccc(C(C)(C)O)nc4)nc32)CC1 | human | oral | 30 mg | patients | 5.57
CCNCCCNC/C=C\CNCCCNCC | human | intravenous | 200 mg | patients, infusion | 0.14
COCCOc1cnc2ccn([C@H](C)c3nnc4c(F)cc(-c5cnn(C)c5)cn34)c(=O)c2c1 | human | oral | 150 mg | multiple doses, once daily, patients | 9.9
COc1ccc([C@@H]2CN(C(=O)[C@@H](O)CO)C[C@@]2(C)[C@@H](C)O)cc1OC1CN(c2ccc(C)cn2)C1 | human | oral | 0.1 mg | single dose, healthy volunteers | 9.74
